The array DNA melting data of Ke et al. (doi:10.1101/2024.01.08.574731)

Key:
[1] = melting temperature; fluorescence melt of hairpins on a sequencing array, two-state fit, raised by 9.35 °C to match UV melts; settings: sodium 0.088 M
In short: (§1)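 On a sequenced MiSeq flow cell, library hairpins with annealed Cy3 and quencher oligos were imaged for Cy3 fluorescence in 2.5 °C steps up to 60 °C, in 50 mM Na-HEPES pH 8.0, 25 mM NaCl. Normalisation used pre-quench Cy3 and control constructs. Bootstrapped two-state fits gave melting temperature and folding enthalpy, combined by inverse variance across four replicates and with fitted temperatures raised by 9.35 °C to match UV melts.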

[2] = folding enthalpy; higher = less favourable; fluorescence melt of hairpins on a sequencing array, two-state fit; settings: sodium 0.088 M
In short: as §1

Sequence | Tm [1] | folding enthalpy [2]
GATCCGCTGTCGGATC ((((((....)))))) | 57.8 °C | -42.1 kcal/mol
GATCAGGATACTGATC ((((((....)))))) | 56 °C | -33.8 kcal/mol
GTACTTGGAAACAAGTGC (.(((((....))))).) | 47.4 °C | -21.1 kcal/mol
GACCAGACGAAAGTCGTC (((..(((....)))))) | 31.7 °C | -12.5 kcal/mol
GTTGTGCCGAAAGGCAAC (((..(((....)))))) | 53 °C | -19.6 kcal/mol
GATCGGGCAGCCGATC ((((((....)))))) | 59.3 °C | -40.3 kcal/mol
GCGTCAGAACGC ((((....)))) | 52 °C | -23.6 kcal/mol
GAGTACGGAAACGCACTC ((((.((....)).)))) | 45.3 °C | -31.6 kcal/mol
GTCTTCGAAAGAAGGAC ((((((....))).))) | 41.6 °C | -16.4 kcal/mol
GCGGACGAAAGTCGTCGC ((((((....)))..))) | 52.6 °C | -22.8 kcal/mol
GCCGCGCGAAAGCACCGC ((.(.((....)).).)) | 46.5 °C | -13.8 kcal/mol
GTAGTGCGAAAGCATTAC (((.(((....))).))) | 51 °C | -25.6 kcal/mol
GGAGACGAAAGTCATCC ((((((....))).))) | 45.5 °C | -17.3 kcal/mol
GCGTGTGGAAACGCATGC ((.((.(....).)).)) | 47.4 °C | -23.4 kcal/mol
GCGTACGAAAGTACCGC ((((((....))).))) | 56.8 °C | -22.2 kcal/mol
GTTAAACGAAAGTTAAAC (((.(((....))).))) | 34.2 °C | -17.7 kcal/mol
GATCAGCGATCTGATC ((((((....)))))) | 50 °C | -19.5 kcal/mol
GGAATGCGAAAGCACTCC (((.(((....))).))) | 48.3 °C | -23.6 kcal/mol
GATCATAGACATGATC ((((((....)))))) | 45.7 °C | -34.4 kcal/mol
GGTATCGGAAACGATACC (((((((....))))))) | 64 °C | -48.7 kcal/mol
GCTATGCGAAAGCGTGGC ((.(.((....)).).)) | 53.5 °C | -26.1 kcal/mol
GACAGCGAAAGCTTCGTC ((((((....)))..))) | 43.9 °C | -13 kcal/mol
GGAACCGAAAGGTAATCC ((((((....)))..))) | 26.8 °C | -9.87 kcal/mol

Sequence | Tm [1] | folding enthalpy [2]
GATCTCAACGGAGATC ((((((....)))))) | 52.3 °C | -35 kcal/mol
GTTACTCGAAAGAGCAAC (((.(((....))).))) | 43.3 °C | -27.5 kcal/mol
GCGCACGGAAACGCACGC (((..((....))..))) | 42.2 °C | -31.2 kcal/mol
GGCTGGTCGAAAGACGCC (((..(((....)))))) | 52.1 °C | -27 kcal/mol
GGTACGGGAAACCGTATC (.(((((....))))).) | 49.7 °C | -25.7 kcal/mol
GCTTGTGGAAACATAAGC ((((.((....)).)))) | 46.8 °C | -29.9 kcal/mol
GGTCGCCGAAAGGCCACC (((.(((....))).))) | 48.1 °C | -15.7 kcal/mol
GCAAGGCGAAAGCATAGC ((.(.((....)).).)) | 39.6 °C | -14.8 kcal/mol
GACAGCGAAAGCTCTGTC ((((((....)))..))) | 39.6 °C | -15.2 kcal/mol
GGATTTCCGAAAGGATCC (((..(((....)))))) | 34.2 °C | -17.6 kcal/mol
CGTGCGGAAACGCATACG ((((((....)))..))) | 44.9 °C | -15.4 kcal/mol
GCTCAGCGAAAGCTGCGC ((.((((....)))).)) | 59.9 °C | -24.8 kcal/mol
CGTGGCCGGAAACGGACG (((..(((....)))))) | 44.2 °C | -10.8 kcal/mol
GAGGTGGCGAAAGCCCTC (((..(((....)))))) | 43.7 °C | -14.4 kcal/mol
GATCGGCATTCCGATC ((((((....)))))) | 57 °C | -37.6 kcal/mol
GTATGGGAAACCATAC ((((((....)))))) | 50.8 °C | -36.9 kcal/mol
GCGAACGGAAACATCCGC (((.(.(....).).))) | 20.9 °C | -7.45 kcal/mol
GCTGGACGAAAGTCGAGC (((.(((....))).))) | 56.2 °C | -44.2 kcal/mol
GCCTCGCGAAAGCTTGGC (((..((....))..))) | 51.4 °C | -25.5 kcal/mol
GATCTCAGGGGAGATC ((((((....)))))) | 52.5 °C | -34.4 kcal/mol
GATTCCGGAAACGGAACC (.(((((....))))).) | 40.1 °C | -13.6 kcal/mol
GATCTGAAAGCAGATC ((((((....)))))) | 42.1 °C | -26.4 kcal/mol
GGGAAGCGAAAGCTCCCC (((.(((....))).))) | 61.5 °C | -21.7 kcal/mol
